# Experimental data from ChEMBL document CHEMBL3045489, “Synthesis, fungicidal activity, and QSAR of a series of 2-dichlorophenyl-3-triazolylpropyl ethers” (J Agric Food Chem, 2000).
# Active and inactive are the calls of the source. The rule behind the calls is not given here.
# Columns and labels:
# Oculimacula yallundae = assay: Antifungal activity against Oculimacula yallundae assessed as inhibition of radial growth on potato dextrose; type: functional, organism-based
# Method in brief: (§1)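 Radial growth inhibition on potato dextrose or Czapek agar across 100-0.1 mg L-1. ED50 calculated for each compound.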
# Bipolaris maydis = assay: Antifungal activity against Cochliobolus heterostrophus assessed as inhibition of radial growth on potato dextrose; type: functional, organism-based; method in brief: as §1
# Uromyces appendiculatus [1] = assay: Fungicidal activity against Uromyces appendiculatus inoculated in Phaseolus vulgaris placed in growth room after 24 hr incubation assessed as direct protection after 6 to 10 days; type: functional
# Method in brief: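 Bean plants grown at 22 ± 1 °C, 80 ± 10% RH. Compound in acetone/water (1:4 v/v) with Tween 20 (0.4 mg mL-1) was sprayed on leaves until moist at 100 to 0.001 mg L-1. One day later leaves were inoculated with U. appendiculatus uredospores (1 × 10^5 spores mL-1), held 24 h at 22 ± 2 °C and 100% RH, then moved to the growth room. Scored at 6, 8 and 10 days as MIC.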
# Podosphaera fuliginea [2] = assay: Fungicidal activity against Podosphaera fuliginea inoculated in […] placed in growth room after 24 hr incubation assessed as disease cure after 24 hr of inoculation; type: functional
# Ustilago maydis = assay: Antifungal activity against Ustilago maydis assessed as inhibition of radial growth on potato dextrose; type: functional, organism-based; conditions: Mycosarcoma maydis
# Botrytis cinerea = assay: Antifungal activity against Botryotinia fuckelianaassessed as inhibition of radial growth on potato dextrose; type: functional, organism-based; method in brief: as §1
# Pyrenophora teres = assay: Antifungal activity against Pyrenophora teres assessed as inhibition of radial growth on potato dextrose; type: functional, organism-based
# Podosphaera fuliginea [3] = assay: Fungicidal activity against Podosphaera fuliginea inoculated in […] placed in growth room after 24 hr incubation assessed as direct protection after 6 to 10 days; type: functional
# Cercospora beticola = assay: Antifungal activity against Cercospora beticola assessed as inhibition of radial growth on potato dextrose; type: functional, organism-based; method in brief: as §1
# Fusarium graminearum = assay: Antifungal activity against Fusarium graminearum assessed as inhibition of radial growth on potato dextrose; type: functional, organism-based; method in brief: as §1
# [4] = biological target: T1, Lanosterol 14-alpha demethylase (Mycosarcoma maydis) (UniProt P49602); assay: Inhibition of 14alpha-demethylase Ustilago maydis ATCC 14826 assessed as reduction in ergosterol
# T1 sequence (whole entry): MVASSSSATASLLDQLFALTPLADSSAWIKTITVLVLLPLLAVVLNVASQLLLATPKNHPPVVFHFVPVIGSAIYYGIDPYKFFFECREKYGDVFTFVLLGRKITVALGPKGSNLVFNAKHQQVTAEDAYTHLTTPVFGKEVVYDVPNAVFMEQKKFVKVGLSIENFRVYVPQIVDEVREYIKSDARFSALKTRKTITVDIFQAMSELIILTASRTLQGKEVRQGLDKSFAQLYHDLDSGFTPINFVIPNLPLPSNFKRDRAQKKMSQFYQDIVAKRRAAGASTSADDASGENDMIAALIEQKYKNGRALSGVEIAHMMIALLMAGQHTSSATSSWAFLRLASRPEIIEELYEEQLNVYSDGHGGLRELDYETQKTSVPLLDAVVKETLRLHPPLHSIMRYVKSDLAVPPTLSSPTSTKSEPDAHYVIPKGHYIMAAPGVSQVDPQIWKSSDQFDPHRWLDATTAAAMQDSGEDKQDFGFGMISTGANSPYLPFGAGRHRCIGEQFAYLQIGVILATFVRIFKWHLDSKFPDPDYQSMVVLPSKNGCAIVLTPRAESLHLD
# Method in brief: (§2)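 Actively growing broth cultures of U. maydis ATCC 14826 were incubated 18 h with increasing compound concentrations. Sterols were then extracted and analysed, and 14α-demethyl and 14α-methyl sterols quantified.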
# [5] = biological target: T1, Lanosterol 14-alpha demethylase (Mycosarcoma maydis); assay: Inhibition of 14alpha-demethylase Ustilago maydis ATCC 14826 assessed as reduction in ergosta-5,7-dien-3-ol; method in brief: as §2
# [6] = biological target: T2, Lanosterol 14-alpha demethylase (Mycosarcoma maydis, UniProt P49602); assay: Inhibition of 14alpha-demethylase Ustilago maydis ATCC 14826 assessed as reduction in 14alpha-methylfecosterol; conditions: read-out: I50 (converted); method in brief: as §2
# T2 sequence (P49602 whole entry): T1 sequence (whole entry)
# Uromyces appendiculatus [7] = assay: Fungicidal activity against Uromyces appendiculatus inoculated in Phaseolus vulgaris placed in growth room after 24 hr incubation assessed as disease cure after 24 hr of inoculation; type: functional
# Method in brief: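 Bean rust curative test with the same plants, spray formulation (acetone/water 1:4 with Tween 20), 100 to 0.001 mg L-1 range and U. appendiculatus inoculum (1 × 10^5 spores mL-1). Compound applied 24 h after inoculation. Read-out expressed as MIC.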
SMILES,EC50 (Oculimacula yallundae) [µg/mL],EC50 (Bipolaris maydis) [µg/mL],MIC (Uromyces appendiculatus [1]) [µg/mL],MIC (Podosphaera fuliginea [2]) [µg/mL],EC50 (Ustilago maydis) [µg/mL],EC50 (Botrytis cinerea) [µg/mL],EC50 (Pyrenophora teres) [µg/mL],MIC (Podosphaera fuliginea [3]) [µg/mL],EC50 (Cercospora beticola) [µg/mL],EC50 (Fusarium graminearum) [µg/mL],inhibition [4],inhibition [5],IC50 [6] [nM],MIC (Uromyces appendiculatus [7]) [µg/mL]
C=C(Cn1cncn1)c1ccc(Cl)cc1Cl,0.45,0.4,150,1,0.8,4.5,0.9,8,0.6,2.9,–,–,–,–
Clc1ccc([C@@H](COCc2ccccc2)Cn2cncn2)c(Cl)c1,0.6,0.25,50,–,0.09,1.3,0.35,100,0.18,13,–,–,–,–
Clc1ccc([C@H](COCc2ccccc2)Cn2cncn2)c(Cl)c1,0.41,0.25,50,–,< 0.1,3,0.5,80,0.16,18,–,–,–,–
C=CCOC[C@@H](Cn1cncn1)c1ccc(Cl)cc1Cl,0.28,0.18,25,–,0.09,1.5,1.5,90,< 0.1,10,Active,Active,897,–
C=CCOC[C@H](Cn1cncn1)c1ccc(Cl)cc1Cl,0.4,0.2,100,–,0.22,3,0.8,100,0.25,8.5,Active,Active,1990,–
C#CCOCC(Cn1cncn1)c1ccc(Cl)cc1Cl (stereo unspecified),0.5,–,> 100,–,0.5,3.6,1.4,–,0.3,25,–,–,–,–
OCCCOCC(Cn1cncn1)c1ccc(Cl)cc1Cl (racemic),2.5,1.3,> 200,–,1,70,8,> 100,1.7,75,–,–,–,–
Clc1ccc(C(COCc2ccccc2)Cn2cncn2)c(Cl)c1 (racemic),0.35,0.18,30,–,0.14,1.6,0.7,50,0.2,5,–,–,–,35
O=[N+]([O-])c1ccc(COCC(Cn2cncn2)c2ccc(Cl)cc2Cl)cc1 (racemic),0.18,0.15,43,–,0.08,2.8,0.75,10,0.09,> 200,–,–,–,–
COc1ccc(COCC(Cn2cncn2)c2ccc(Cl)cc2Cl)cc1 (racemic),0.35,0.15,30,–,0.07,1,0.45,35,0.1,10,–,–,–,12
CC(C)(C)c1ccc(COCC(Cn2cncn2)c2ccc(Cl)cc2Cl)cc1 (racemic),1.2,0.4,25,10,0.1,3.8,0.8,10,0.28,6.5,–,–,–,–
Clc1ccc(COCC(Cn2cncn2)c2ccc(Cl)cc2Cl)c(Cl)c1 (racemic),0.65,0.28,30,–,0.09,1,0.35,10,0.18,12,–,–,–,–
